Fewer inactive variants are shown than the library holds.

First the molecules themselves.
B1: tRNA (parent)
chain: GUUCCGUUGGCGUAAUGGUAACGCGUCUCCCUCCUAAGGAGAAGACUGCGGGUUCGAGUCCCGUACGGAACG

This data set covers variants of B1. The experiment in a line: yeast fitness relative to wild type (ratio to wild type); higher = fitter; tRNA-Arg(CCU), competitive growth, 37 C, YPD. In outline:
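Amplicons of the tRNA-Arg(CCU) gene were sequenced, 100-nucleotide paired-end, from the start population and from each end population of a pooled yeast competition. The competition, in six parallel replicates, lasted 24 hours in YPD at 37°C. Fitness relative to wild type was calculated from changes in genotype frequencies. Genotypes had to have ≥ 100 starting reads, and estimates < 0.5 were set to 0.5.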
Take GUUCCGUUGGCGUAAUGGUAACGCGUCUUCCUCCUAACGAGAUGACUGCGGGGUCGAGUCCCCUACGGAACG [C29U G38C A43U U53G G63C]: the yeast fitness is at most 0.5.

As to GUUCCGUUGGCGUAAUGGUAACGCGUCUCCCUCCUAGGGAGAAGACUGCGGGUUCGAGUCCCGUACGGUACG [A37G A69U], the yeast fitness came out at 0.856. As for GUUCCGUUGACGUAAUGGUAACGCGUCUACCUCCUAAGGAGAAGACUGCGGGUUCGAGUCCCGUACGGAACG [G10A C29A], the figure is 0.574; as for GUUCUGUUGACGUAAUGGUAACGCGUCUCCCUCCUAAGGAGAAGACUGCGGGUUCGAGUCCGGUAGGGAACG [C5U G10A C62G C66G], at most 0.5; as for GUUCGGUUGGCGGAAUGGUAACGCGUCUUCCUCCUAAGGGGAAGACUGCGGGUUCGAGUUCCGUGUGGAACG [C5G U13G C29U A40G C60U A65G C66U], at most 0.5. Under GUUCCGUUGGCGUAAUGGUCACGCAUCUCCGUUUUAAGGACAAGACUGCGGGUUCGGGUCCCGUACGGAACG [A20C G25A C31G C33U C34U G41C A57G] stands at most 0.5; under GUUGUGUAGGCAUAAUGGUAACGCGUCUCCCUCCUAAGGAGAAGACUACGGGUUCGAGUCCCGUACGGCACG [C4G C5U U8A G12A G48A A69C], at most 0.5. Under GUUCCGUUAGCGUCAUGGUAACGCCUCUCCCUCCUAAGGAGAAGACUGCGGGUUCAAGUCCCGUACGGAACG [G9A A14C G25C G56A] stands 0.579. Regarding GUUCCGUUGGCGUAAUGGUAACGCGUCUCCCUCCUAAGGAGAAGACCGCGGGUUCGAGUCCCGUAUGGCACG [U47C C66U A69C], the yeast fitness was determined as 0.675. Under GUUCCGUUGGUGUAAUGGUAUCGCGUCUCCCUCCUAAGGAGAAGAAUGCGGGUUCGAGUCCCGUACGGAACG [C11U A21U C46A] stands 0.685.

Regarding GUUCCGUUGGCGUAAUGGUGACGCGUCUCCCACCUAAGGAGAAGACUGCGGGUUCGAGUCCCGUACGGAACG [A20G U32A], the yeast fitness came out at 0.719. Under GUUCCGUUGGCGUAACGGUAACGCGUCUCCCUCCUAAGGAGACGACUGCGGGUAUGAGUUCCGUACGAAACG [U16C A43C U54A C55U C60U G68A] stands at most 0.5; under GUUCCGUUGGCGUAAUGGUAACGCGUCCCUCUCCUAAGGAGAAGACUGCGGGUUCGAGCCCCGUACGGAACG [U28C C30U U59C], at most 0.5.

GUUCCGUUGGUAUAAUGGUAACGCGUCUCCCUCCUAAGGAGAAGACUGCGGGUUCGAGUCUCGUACGGAACG [C11U G12A C61U]: the yeast fitness is 0.511. Under GGUCCGUUGGCGUAAUGGUAACGCGUCGCCCUCCUAAGGAGAAGACUGCGGGUUCGAGUCCCGUACGCAACG [U2G U28G G68C] stands at most 0.5; under GUUCCGUUGGCGUAAUGGUAACGGGUCUCCCUCCUAAGGAGAAGACUGCGGGUACGAGUCCCGUUUGGAACG [C24G U54A A65U C66U], at most 0.5. Under GUUCCGUUGGCGUAAUGACAAUGCGUCUCCCUCCUAAGGAGAAGACUGCGGGUUCGAGUCCCGUACGGAACG [G18A U19C C22U] stands 0.641; under GUGCCGUUGGCGUAAUGGUAACGCGUCUCCCUCCUACGGAGAAGACUGCGGGUUCAAGUCCCGUACGGAACG [U3G A37C G56A], 0.533. Under GUUCCGUUGGCGUAAUGGUAACGCGUCUCCCUCCUAAGGAGAAGAAUGAGGGUUCGAGUCCCGUACGGAACG [C46A C49A] stands 0.601; under GUUCCGUUGGCGUAGUGGUAACGCGUCUCCCUCCUAAGGAGAAGACUGCGGGUUCGUGUCCCGUACGUAACG [A15G A57U G68U], at most 0.5; under GUUCCGUUGGUGUAACGGUAACGCGUCUCCCUCCUAAGGAGAAGACUGCGGGUUCGACUCCCGUACGGAACG [C11U U16C G58C], 0.653.

Take GUUCCGUUGGCGUAACGGUAACGCGUCUCCCCCCUAAGGACAAGACUGCAGGUUCGAGUCGCGUACGGAACG [U16C U32C G41C G50A C61G]: the yeast fitness came out at 0.567. Take GUUCCGUUGGCGUAAUGGUAACGCGUCUCCCUCCUAAGGGGAAGACUGCGGGCUCGAGUCAGGUACGGAACG [A40G U53C C61A C62G]: the yeast fitness is at most 0.5.

For GUUCCGUUGGCGUAAUGGUAAUGCGUCUCCCUCCUAAGGAGUAGACUGCGGGUUCGAGUCCCGUACGGAACG [C22U A42U], the yeast fitness was determined as 0.749. Under GUUCCGUUGGCGUAAUGGUUACGCGUCUCCCCCCUAAGGAGAAGACUGCGGGUUCGAGUCCCGUACGGAACG [A20U U32C] stands 0.882; under GUUCCGUUGGCGUAAUGGAAACGCGUCUCCCUCCUAAGGAGAAGACUGCGGGUUCGAGUCCCGCACGGAACG [U19A U64C], 0.901. Under GUUCCGUUGGCGUAAUGGUAACGCGUCUCCCUCCUAUGGAGAAGACUGUGGGUUCGAGUCCCGAACGGAACG [A37U C49U U64A] stands at most 0.5; under GUUCCGUUGGCGUAAUGGUAACGCGUCUCCCUCCUACGGAGAAGAUUGCGGGUUCGAGUCCCGUCCCGAACG [A37C C46U A65C G67C], at most 0.5. As for GUUCCGUUGGGGUAAUGGUAACGCGUCUCCCUCCUAAGGAGAAGACUGCGGAUUCGAGUCCCGUACGGCACG [C11G G52A A69C], the figure is at most 0.5. On to GUUCCGUUGGCGUAAUGGUAACGCGUCUCCAUCCUAAGGAGAAGACUGCGGGUUCGAGUCCCGUACGGACCG [C31A A70C], for which the yeast fitness amounted to 0.783.

As to GUUCCGUUGGCGUAAUGGUAACGCGUCUCCGUCUUAAGGCGAAGACUGCGGGUUCGAGUCCCGUACGGCACG [C31G C34U A40C A69C], the yeast fitness is at most 0.5. Under GUUCGGUUGGCGUAAUGGUAACGCGUCUCCCUUCUAAGGAGAAGACUGCGGGUUCGAGUCCCGUACGGAACG [C5G C33U] stands 0.673; under GUCCCGUUGGCGUAAUGGUAACGCGUCUCCCUCCUAAGGAGAAGACUGCGGGUUCGAGUCCCGCACGGAACG [U3C U64C], 1.04; under GUUCCGUUGGCGUAAUGGUAACGCGUCUCCCUCCUAAGGAGAAGACUGCGGGUUCGCGUCCCGUACGGAUCG [A57C A70U], 0.679. Under GUUCCGUUGGCGUAAUGGUAACGCGUCUCCCGCCUAAGGAGAAGCCUGCGGGUUCGAGUCCCGUACGAAACG [U32G A45C G68A] stands at most 0.5; under GUUCCGUUGGCGUAAUGGUCACGCGUCUCCCUCCUAAAGAGAAGACUGCGGGUUAGAGUCCCGUAUGGAACG [A20C G38A C55A C66U], at most 0.5. Consider GUUCCGUUGGCGUAAUGGUUACGCGUCUCCCUCCUAAGGAGAAGACUGCGGGUUGGAGUCCCGUACGGAACG [A20U C55G], for which the yeast fitness was found to be 0.669.

The values are drawn from the RNAGym collection of RNA variant scans (doi:10.1126/science.aae0568).
